In ChEMBL document CHEMBL1157208, “Synthesis and CNS depressant activity of some novel 3-[5-substituted 1,3,4-thiadiazole-2-yl]-2-styryl quinazoline-4(3H)-ones” (Eur J Med Chem, 2008):
Active and inactive are the calls of the source. The rule behind the calls is not given here.

Tests used:
Mus musculus [1] = assay: Anticonvulsant activity in ip dosed mouse assessed as inhibition of pentylenetetrazole-induced seizure after 0.5 hrs; format: functional
Summary of the method: (§1)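 Male albino mice (CF-1 or Swiss, 18–25 g) received compound suspended in polyethylene glycol 400, i.p., 0.01 ml/g, at 30, 100 and 300 mg/kg. Maximal electroshock and subcutaneous pentylenetetrazole seizure tests were run at 0.5 and 4 h by a previously reported procedure.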

Mus musculus [2] = assay: Anticonvulsant activity in mouse assessed as inhibition of maximal electroshock-induced seizures at 300 mg/kg, ip after 0.5 hrs; format: functional, organism-based; parameters: dose 300 mg/kg; summary of the method: as §1
Mus musculus [3] = assay: Anticonvulsant activity in mouse assessed as inhibition of maximal electroshock-induced seizures at 300 mg/kg, ip after 4 hrs; format: functional, organism-based; parameters: dose 300 mg/kg; summary of the method: as §1
Mus musculus [4] = assay: Anticonvulsant activity in mouse assessed as inhibition of pentylenetetrazole-induced seizure at 300 mg/kg, ip after 4 hrs; format: functional, organism-based; parameters: dose 300 mg/kg; summary of the method: as §1
Mus musculus [5] = assay: Neurotoxicity in mouse at 300 mg/kg, ip after 0.5 hrs by rotarod test; format: toxicity, organism-based; parameters: dose 300 mg/kg, route intraperitoneal; settings: in vivo
Summary of the method: (§2)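 Mice dosed i.p. at 30, 100 and 300 mg/kg in PEG 400 were examined 0.5 and 4 h later on a rotorod. Animals were pre-trained on a 3.2 cm rod turning at 6 rpm. Neurotoxicity meant failing to keep equilibrium for at least 1 min in each of three trials. The value is the minimum dose affecting half or more of the animals.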

Mus musculus [6] = assay: Neurotoxicity in mouse at 300 mg/kg, ip after 4 hrs by rotarod test; format: toxicity, organism-based; parameters: dose 300 mg/kg, route intraperitoneal; settings: in vivo; summary of the method: as §2
Mus musculus [7] = assay: Anticonvulsant activity in ip dosed mouse assessed as inhibition of maximal electroshock-induced seizures after 4 hrs; format: functional; summary of the method: as §1
Mus musculus [8] = assay: Neurotoxicity in ip dosed mouse after 0.5 hrs by rotarod test; format: toxicity, organism-based; settings: in vivo; summary of the method: as §2
Mus musculus [9] = assay: Neurotoxicity in mouse at 100 mg/kg, ip after 0.25 hrs by rotarod test; format: toxicity, organism-based; parameters: dose 100 mg/kg, route intraperitoneal; settings: in vivo
Mus musculus [10] = assay: Neurotoxicity in mouse at 100 mg/kg, ip after 1 hr by rotarod test; format: toxicity, organism-based; parameters: dose 100 mg/kg, route intraperitoneal; settings: in vivo
Mus musculus [11] = assay: Sedative-hypnotic effect in mouse assessed as decrease locomotor activity score at 100 mg/kg, ip after 0.5 hrs by actophotometer; format: functional; settings: route intraperitoneal
Summary of the method: (§3)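 Locomotor activity in mice was read as a digital photocell score on an actophotometer. Baseline was taken 24 h before treatment, then at 30 min and 1 h after 100 mg/kg i.p. Controls received PEG 400. Percent decrease was calculated from the 1 h values. Results are mean ± SEM of six mice, compared with Student's t test.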

Mus musculus [12] = assay: Sedative-hypnotic effect in mouse assessed as decrease locomotor activity score at 100 mg/kg, ip after 1 hr by actophotometer; format: functional; settings: route intraperitoneal; summary of the method: as §3
Mus musculus [13] = assay: Sedative-hypnotic effect in mouse assessed as inhibition of locomotor activity at 100 mg/kg, ip by actophotometer; format: functional; settings: route intraperitoneal; summary of the method: as §3
Mus musculus [14] = assay: Anticonvulsant activity in mouse assessed as inhibition of pentylenetetrazole-induced seizure at 300 mg/kg, ip after 0.5 hrs; format: functional, organism-based; parameters: dose 300 mg/kg; summary of the method: as §1
Mus musculus [15] = assay: Anticonvulsant activity in ip dosed mouse assessed as inhibition of maximal electroshock-induced seizures after 0.5 hrs; format: functional; summary of the method: as §1
Mus musculus [16] = assay: Anticonvulsant activity in ip dosed mouse assessed as inhibition of pentylenetetrazole-induced seizure after 4 hrs; format: functional; summary of the method: as §1
Mus musculus [17] = assay: Toxicity in mouse at 300 mg/kg, ip; format: organism-based; parameters: dose 300 mg/kg, route intraperitoneal; settings: in vivo
Mus musculus [18] = assay: Neurotoxicity in ip dosed mouse after 4 hrs by rotarod test; format: toxicity, organism-based; settings: in vivo; summary of the method: as §2
Rattus norvegicus = assay: Antidepressant activity in Wistar rat assessed as increase in immobility time at 30 mg/kg, ip after 30 mins by forced-swimming test; format: functional; settings: route intraperitoneal
Mus musculus [19] = assay: Sedative-hypnotic effect in mouse assessed as decrease locomotor activity score at 25 mg/kg, po after 0.5 hrs by actophotometer; format: functional
Mus musculus [20] = assay: Sedative-hypnotic effect in mouse assessed as decrease locomotor activity score at 25 mg/kg, po after 1 hr by actophotometer; format: functional
Mus musculus [21] = assay: Sedative-hypnotic effect in mouse assessed as inhibition of locomotor activity at 25 mg/kg, po by actophotometer; format: functional
Mus musculus [22] = assay: Neurotoxicity in mouse assessed as loss of righting reflux at 100 mg/kg, ip after 0.5 hrs; format: toxicity, organism-based; parameters: dose 100 mg/kg, route intraperitoneal; settings: in vivo

| SMILES | Activity (Mus musculus [2]) | Activity (Mus musculus [3]) | Activity (Mus musculus [4]) | Activity (Mus musculus [5]) | Activity (Mus musculus [6]) | Activity (Mus musculus [7]) [mg/kg] | Activity (Mus musculus [11]) | Activity (Mus musculus [12]) | inhibition in vivo at 100 mg/kg (Mus musculus [13]) [%] | Activity (Mus musculus [14]) | also measured |
| --- | --- | --- | --- | --- | --- | --- | --- | --- | --- | --- | --- |
| CCCC(CCC)C(=O)[O-].[Na+] [VALPROATE SODIUM] | inactive | inactive | inactive | Not Active | Not Active | – | – | – | – | – | Activity (Mus musculus [1]): 300 mg/kg |
| O=c1c2ccccc2nc(/C=C/c2ccccc2)n1-c1nnc(-c2cccc(Cl)c2)s1 | inactive | – | inactive | – | Not Active | 100 | 319.57 | 165.52 | 63 | inactive | Activity (Mus musculus [8]): 300 mg/kg; Activity (Mus musculus [9]): Toxic; Activity (Mus musculus [10]): Toxic |
| CCC1(C)CC(=O)NC1=O (centres undefined) [ETHOSUXIMIDE] | inactive | inactive | inactive | Not Active | Not Active | – | – | – | – | – | Activity (Mus musculus [1]): 300 mg/kg |
| O=c1c2ccccc2nc(/C=C/c2ccccc2)n1-c1nnc(-c2ccc(Cl)cc2)s1 | – | – | – | Not Active | Not Active | 100 | 250.62 | 132.04 | 68 | – | Activity (Mus musculus [15]): 100 mg/kg; Activity (Mus musculus [1]): 300 mg/kg; Activity (Mus musculus [16]): 300 mg/kg |
| COc1ccc(-c2nnc(-n3c(/C=C/c4ccc(C)cc4)nc4ccccc4c3=O)s2)cc1 | inactive | inactive | inactive | Not Active | Not Active | – | 272.19 | 137.19 | 65 | inactive | – |
| COc1ccc(/C=C/c2nc3ccccc3c(=O)n2-c2nnc(-c3cccc(Cl)c3)s2)cc1 | inactive | – | inactive | Not Active | Not Active | 300 | 292.39 | 110.45 | 66 | inactive | – |
| O=c1c2ccccc2nc(/C=C/c2ccccc2)n1-c1nnc(-c2ccccc2)s1 | – | inactive | – | Not Active | Not Active | – | 472.31 | 249.45 | 55 | inactive | Activity (Mus musculus [15]): 30 mg/kg; Activity (Mus musculus [17]): Toxic |
| NC(=O)N1c2ccccc2C=Cc2ccccc21 [CARBAMAZEPINE] | – | – | – | – | – | 100 | – | – | – | – | Activity (Mus musculus [15]): 30 mg/kg; Activity (Mus musculus [1]): 100 mg/kg; Activity (Mus musculus [16]): 300 mg/kg; Activity (Mus musculus [8]): 100 mg/kg; Activity (Mus musculus [18]): 300 mg/kg; Activity (Rattus norvegicus): 240.3 s |
| Cc1ccc(/C=C/c2nc3ccccc3c(=O)n2-c2nnc(-c3ccc(C)cc3)s2)cc1 | inactive | inactive | inactive | Not Active | Not Active | – | 291.39 | 92.2 | 71 | inactive | – |
| Cc1ccc(/C=C/c2nc3ccccc3c(=O)n2-c2nnc(-c3cccc(Cl)c3)s2)cc1 | inactive | inactive | – | Not Active | Not Active | – | 298.67 | 128.94 | 65 | – | Activity (Mus musculus [1]): 300 mg/kg; Activity (Mus musculus [16]): 300 mg/kg |
| COc1ccc(/C=C/c2nc3ccccc3c(=O)n2-c2nnc(-c3ccc(C)cc3)s2)cc1 | inactive | inactive | inactive | Not Active | Not Active | – | 315.46 | 142.19 | 64 | – | Activity (Mus musculus [1]): 300 mg/kg |
| O=c1c2ccccc2nc(/C=C/c2ccccc2)n1-c1nnc(/C=C/c2ccccc2)s1 | inactive | inactive | inactive | – | Not Active | – | 372.87 | 489.92 | – | inactive | Activity (Mus musculus [8]): 300 mg/kg |
| COc1ccc(/C=C/c2nc3ccccc3c(=O)n2-c2nnc(/C=C/c3ccccc3)s2)cc1 | inactive | inactive | inactive | Not Active | Not Active | – | 362.37 | 228.32 | 51 | inactive | – |
| Cc1ccc(/C=C/c2nc3ccccc3c(=O)n2-c2nnc(-c3ccccc3)s2)cc1 | inactive | inactive | inactive | Not Active | Not Active | – | 353.52 | 185.15 | 55 | inactive | – |
| O=C1NC(=O)C(c2ccccc2)(c2ccccc2)N1 [PHENYTOIN] | – | – | inactive | – | – | 30 | – | – | – | inactive | Activity (Mus musculus [15]): 30 mg/kg; Activity (Mus musculus [8]): 100 mg/kg; Activity (Mus musculus [18]): 100 mg/kg; Activity (Mus musculus [19]): 251.02; Activity (Mus musculus [20]): 164.1; inhibition in vivo at 25 mg/kg (Mus musculus [21]): 70% |
| COc1ccc(-c2nnc(-n3c(/C=C/c4ccccc4)nc4ccccc4c3=O)s2)cc1 | inactive | inactive | inactive | Not Active | Not Active | – | 381.82 | 266.36 | 36 | inactive | – |
| COc1ccc(/C=C/c2nc3ccccc3c(=O)n2-c2nnc(-c3ccc(Cl)cc3)s2)cc1 | inactive | – | – | Not Active | Not Active | 300 | 306.98 | 155.31 | 62 | – | Activity (Mus musculus [16]): 300 mg/kg |
| COc1ccc(/C=C/c2nc3ccccc3c(=O)n2-c2nnc(-c3ccccc3)s2)cc1 | inactive | inactive | inactive | – | Not Active | – | 419.24 | 210.24 | 55 | inactive | Activity (Mus musculus [22]): Toxic |
| Cc1ccc(/C=C/c2nc3ccccc3c(=O)n2-c2nnc(-c3ccc(Cl)cc3)s2)cc1 | inactive | – | inactive | Not Active | Not Active | 300 | 373.56 | 153.08 | 64 | inactive | – |
| COc1ccc(/C=C/c2nc3ccccc3c(=O)n2-c2nnc(-c3ccc(OC)cc3)s2)cc1 | inactive | inactive | inactive | – | Not Active | – | 308.13 | 180.3 | 59 | inactive | Activity (Mus musculus [8]): 300 mg/kg |
| Cc1ccc(/C=C/c2nc3ccccc3c(=O)n2-c2nnc(/C=C/c3ccccc3)s2)cc1 | inactive | inactive | inactive | Not Active | Not Active | – | 310.32 | 123.32 | 67 | inactive | – |
| Cc1ccc(-c2nnc(-n3c(/C=C/c4ccccc4)nc4ccccc4c3=O)s2)cc1 | inactive | inactive | inactive | Not Active | Not Active | – | 531 | 467 | – | inactive | – |
